High-throughput results: PubChem BioAssay, The Scripps Research Institute Molecular Screening Center
CHO parental Ca: ATP-evoked calcium signal inhibitors, parental CHO, primary screen, counter-screen for OX1R antagonist project, cell-based, fluorescence, Fluo-8 calcium dye; parental CHO-K1, ATP-induced calcium, Fluo-8 fluorescence; inhibition, % at 5.6 µM; actives 0.63% (n = 330,000);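 active means inhibition above that plate's mean sample inhibition plus 3 SD, cut at about 26% in these data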;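 further: 0% = ATP-challenged DMSO wells and 100% = DMSO wells without ATP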
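Test system: untransfected parental CHO cell line. Compound: one dose, 5.6 µM nominal. Detection: intracellular calcium via Fluo-8 no-wash fluorescent dye. Measure: % inhibition. Benchmarks: ATP-challenged DMSO wells low, unchallenged DMSO wells high.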
GPR7 antag: GPR7 receptor antagonists, primary screen, cell-based, fluorescence, single concentration; Neuropeptides B/W receptor type 1 (Homo sapiens), P48145; GPR7-expressing cells, fluorescence antagonist assay; inhibition, % at 4.4 µM; actives 1.1% (n = 290,000); in the data active means inhibition above about 16%, passing the limit was not always enough;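 further: cells stimulated with the agonist NPW; 0% = agonist with vehicle and 100% = vehicle without agonist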
TAAR1 antag: human TAAR1 antagonists, primary screen, Fluo-8 calcium fluorescence, CHO RD-HGA16 cells; antagonist; inhibition, % at 3 µM; actives 1.5% (n = 360,000); AID 624466, 2012;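 active means inhibition above a per-plate cutoff, the mean inhibition of test compounds on that plate plus 3 SD, cut at about 49% in these data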;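 further: 0% = DMSO plus EC80 beta-PEA response and 100% = DMSO alone without agonist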
Target sequence (Q96RJ0 whole entry, looked up): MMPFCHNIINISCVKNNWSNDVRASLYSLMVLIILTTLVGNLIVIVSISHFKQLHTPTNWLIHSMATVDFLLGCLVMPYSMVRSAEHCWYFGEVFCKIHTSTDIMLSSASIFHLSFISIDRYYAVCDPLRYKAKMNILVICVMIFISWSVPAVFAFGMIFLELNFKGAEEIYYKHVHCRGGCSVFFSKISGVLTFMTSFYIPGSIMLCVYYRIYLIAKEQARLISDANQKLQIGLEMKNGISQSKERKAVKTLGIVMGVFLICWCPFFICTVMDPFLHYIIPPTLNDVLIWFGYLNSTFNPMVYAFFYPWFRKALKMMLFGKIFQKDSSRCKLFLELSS
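Test system – hTAAR1-expressing CHO RD-HGA16 cells, Gα16-coupled · Also added – β-PEA at EC80 concentration, post-compound challenge · Compound – 3 µM, single point · Incubation – dye loading 75 min at 37 °C, then 30 min room temperature · Measured by – Fluo-8 intracellular calcium dye fluorescence, real-time kinetic reads · Benchmarks – vehicle and agonist controls · Replicates – singlicate, one well per test compound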
TAAR1 ag: human TAAR1 agonists, primary screen, Fluo-8 calcium fluorescence, CHO RD-HGA16 cells; vehicle wells 0%, saturating PEA agonist 100%; activation, % at 3 µM; actives 0.99% (n = 360,000); AID 624467, 2012;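 active means activation above the mean activation of all test compounds in the run plus 3 SD, cut at about 38% in these data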
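Repeats: no replicates (n 1) | Material: CHO-derived RD-HGA16 cells with stable Gα16 and human TAAR1 | Technique: Kinetic Fluo-8 calcium fluorescence | Schedule: 17-24 h seeding, 75 min 37 °C dye, 30 min RT | Evaluation: % activation from peak over basal fluorescence ratio, DMSO-to-PEA scaled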
OX1R antag-1: antagonists of human orexin 1 receptor (OX1R); OX1R-expressing cells, FRET antagonist read-out; inhibition, % at 6.6 µM; actives 1.8% (n = 330,000); in the data active means inhibition mostly above about 38%, no sharp cut-off; inactive means mostly below about 40%;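 further: 0% = agonist challenge alone and 100% = reference antagonist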
OX1R antag-2: OX1R (HCRTR1) antagonists, primary screen, fluorescence, CHO/OX1R cells, Fluo-8 calcium, orexin A; inhibition, % at 5 µM; Fluo-8 calcium fluorescence; Orexin/Hypocretin receptor type 1 (Homo sapiens), O43613; actives 0.43% (n = 330,000);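 active means inhibition above its plate's threshold, mean inhibition of all tested compounds on the plate plus 3 SD, cut at about 37% in these data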;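 further: 0% = orexin A challenge wells and 100% = SB-334867-A antagonist wells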
GPR7 antag conf: GPR7 receptor antagonists, confirmation, cell-based, fluorescence, single concentration | actives 52% (n = 2,400) | GPR7-expressing cells, calcium fluorescence antagonist mode | shares compounds with GPR7 antag | inhibition, % at 4.4 µM | AID 1952, 2009; in the data active means inhibition above about 24%;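 further: stimulated with the GPR7 agonist NPW; 0% = agonist plus vehicle and 100% = vehicle alone without agonist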
MCHR1 antag: MCHR1 antagonists in cells, counter-screen for GPR7 antagonist project, cell-based, fluorescence, human | actives 62% (n = 2,400) | MCHR1-expressing cells, fluorescence antagonist assay | shares compounds with GPR7 antag | inhibition, % at 4.4 µM; in the data active means inhibition above about 22%;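 further: 0% = vehicle with agonist and 100% = vehicle without agonist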
An asterisk follows results filed as active. In the library only some 4.6% were active in any assay of this set; here they are far more common.

For CCCN1/C(=C2/SC(=S)N(CC)C2=O)C=Cc2ccccc21 the results were CHO parental Ca -17, GPR7 antag 3, TAAR1 antag -11, TAAR1 ag 0, OX1R antag-1 14 and OX1R antag-2 -15.
`O=C(NCc1cccc(CNC(=O)c2ccco2)c1)c1ccco1` gave CHO parental Ca -21, GPR7 antag -11, TAAR1 antag 0, TAAR1 ag 13, OX1R antag-1 7 and OX1R antag-2 -16.
Screening O=C(Nc1ccc(S(=O)(=O)Nc2ccc(F)cc2)cc1)c1ccc(CN2CCOCC2)cc1 returned CHO parental Ca 15, GPR7 antag 30*, TAAR1 antag 23, TAAR1 ag 15, OX1R antag-1 28, OX1R antag-2 14, GPR7 antag conf 66* and MCHR1 antag 77*.
`CN(C)CCCN(C(=O)c1cc(-c2cccs2)nc2ccccc12)c1nc2ccc(F)cc2s1` gave CHO parental Ca 14, GPR7 antag 30*, TAAR1 antag 42, TAAR1 ag 19, OX1R antag-1 14, OX1R antag-2 15, GPR7 antag conf 58* and MCHR1 antag 58*.
Screening COc1ccccc1-c1csc(C(O)c2ccccc2)n1 (centres undefined) returned TAAR1 antag -24 and TAAR1 ag -1.
Screening CC(C)C[C@H]1COc2cccc(F)c2S(=O)(=O)N1 returned TAAR1 antag -6 and TAAR1 ag -1.
Screening NC(=S)N=Nc1c(O)[nH]c2c(Br)cc(Br)cc12 returned CHO parental Ca -13, GPR7 antag 34*, TAAR1 antag 4, TAAR1 ag 0, OX1R antag-1 34, OX1R antag-2 -24, GPR7 antag conf 9 and MCHR1 antag 28*.
`Cc1nn(-c2ccccc2)c2sc(C(=O)NNC(=O)COc3cccc4ccccc34)cc12` gave CHO parental Ca -15, GPR7 antag 20, TAAR1 antag 15, TAAR1 ag 4, OX1R antag-1 11 and OX1R antag-2 -29.
Screening CCOC(=O)c1c(NC(=O)c2ccco2)sc2c1CCCC2 returned CHO parental Ca -5, GPR7 antag -14, TAAR1 antag -1, TAAR1 ag 7, OX1R antag-1 8 and OX1R antag-2 -9.
`COc1ccc(NC(=O)N(C)C[C@@H]2OCCCC[C@@H](C)Oc3ccc(NS(C)(=O)=O)cc3C(=O)N([C@H](C)CO)C[C@@H]2C)cc1` gave TAAR1 antag -16 and TAAR1 ag 0.
`COc1ccc(/C=C/C(=O)c2cc(Br)ccc2O)cc1OC` gave CHO parental Ca -21, GPR7 antag 2, TAAR1 antag 5, TAAR1 ag 8, OX1R antag-1 -1 and OX1R antag-2 -30.
Screening O=S(=O)(c1ccc(OC(F)(F)F)cc1)N1CCC(O)(c2cccc(C(F)(F)F)c2)CC1 returned CHO parental Ca 14, GPR7 antag 39*, TAAR1 antag 36, TAAR1 ag 43*, OX1R antag-1 6, OX1R antag-2 15, GPR7 antag conf 44* and MCHR1 antag 46*.
Cc1ccc(-c2csc(N3CCN(c4cc5c(cc4Cl)nc(-c4ccncc4)n5CCN4CCCCC4)CC3)n2)cc1 was read as CHO parental Ca -40, GPR7 antag -16, TAAR1 antag 7, TAAR1 ag 0, OX1R antag-1 18 and OX1R antag-2 -22.
